Assay outcomes deposited in PubChem BioAssay by Johns Hopkins Ion Channel Center.
Only some compounds are listed: those with a hit (about 3.1% of all), similar ones and a draw of the others.
KCNQ1 inh: inhibitors of human KCNQ1 channel, primary screen, cell-based, thallium flux, high-throughput | Potassium voltage-gated channel subfamily KQT member 1 (Homo sapiens), P51787 | CHO-K1 KCNQ1, FluxOR thallium flux fluorescence; stronger effect = higher value | B-score at 10 µM | actives 1.3% (n = 310,000) | AID 2642, 2010;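 active = compounds whose thallium flux B-score, printed positive for inhibition, exceeds three library SD while starting fluorescence stays within three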;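 also: channel opened by potassium depolarization with thallium stimulus after 20 min compound exposure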
hERG rescue: hERG rescue from dofetilide block, primary screen, cell-based, CHO-hERG, FluxOR thallium flux, dofetilide IC70 | AID 1511, 2009 | dofetilide IC70 present | actives 0.51% (n = 310,000) | Voltage-gated inwardly rectifying potassium channel KCNH2 (Homo sapiens), Q12809 | activation (rescue from dofetilide block), less the hit threshold, % at 10 µM;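 active = activation above the mean of controls blocked by dofetilide plus 5 SD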;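 also: thallium influx through hERG after potassium depolarization seen as dye fluorescence rise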
KCNK3 block: human KCNK3 channel inhibitors, primary screen, CHO cells, FluxOR thallium flux, B-score | actives 0.84% (n = 340,000) | AID 602410, 2012 | FluxOR fluorescence; stronger effect = lower value | Potassium channel subfamily K member 3 (Homo sapiens), O14649 | B-score at 10 µM;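 active = B-score under library mean minus 4 SD, starting fluorescence ratio at most library mean plus 5 SD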;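 also: more negative B-score means stronger inhibition of thallium flux through KCNK3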
Target sequence (O14649 whole entry, looked up): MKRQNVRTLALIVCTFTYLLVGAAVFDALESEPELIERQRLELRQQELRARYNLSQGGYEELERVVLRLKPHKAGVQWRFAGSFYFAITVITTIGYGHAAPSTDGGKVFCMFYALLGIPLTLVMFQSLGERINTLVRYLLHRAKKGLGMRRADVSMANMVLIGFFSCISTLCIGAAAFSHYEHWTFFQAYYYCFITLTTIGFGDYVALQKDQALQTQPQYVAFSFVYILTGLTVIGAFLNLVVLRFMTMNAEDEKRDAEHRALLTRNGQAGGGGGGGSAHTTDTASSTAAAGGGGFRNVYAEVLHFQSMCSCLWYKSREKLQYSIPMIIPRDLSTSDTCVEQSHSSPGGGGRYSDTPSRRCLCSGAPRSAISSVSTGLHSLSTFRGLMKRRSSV
KCNK9 inh: KCNK9 potassium channel inhibitors, primary screen, HEK293 cells, thallium flux; FluxOR thallium flux fluorescence; stronger effect = lower value; B-score at 10 µM; actives 1.2% (n = 310,000); AID 488922, 2010;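 active = ratio B-score over 3 SD below the library mean, with starting fluorescence within 5 SD of its mean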;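 also: negative B-score means less thallium flux so channel inhibition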
KCNQ1 act: potentiators or activators of KCNQ1 channel, primary screen, cell-based, thallium flux, high-throughput. Potassium voltage-gated channel subfamily KQT member 1 (Homo sapiens), P51787. B-score at 10 µM. CHO-K1 KCNQ1, thallium flux FluxOR fluorescence; stronger effect = higher value. actives 0.35% (n = 310,000);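 active = fluorescence ratio B-score, a plate-corrected score, at least three library SD, with initial intensity B-score within 5 SD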
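assay system = KCNQ1-transfected CHO-K1 cells | medium = assay buffer with matched DMSO | probe or stimulus = depolarizing K+/Tl+ stimulus, K2SO4 and Tl2SO4 each 12.5 mM in 5x stock | dosing = single dose | incubation = dye 90 min, compound 20 min, room temperature | detection = kinetic FluxOR fluorescence, 10 s baseline plus 110 s post-stimulus | evaluation = ratio B score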
KCNQ1 block val: KCNQ1 potassium channel inhibitors, confirmation, cell-based, Tl flux, duplicate; shares compounds with KCNQ1 inh; KCNQ1 cell line, FluxOR thallium flux fluorescence; inhibition, % at 10 µM; actives 93% (n = 1,600);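 active = primary screen active, with duplicate mean exceeding buffer control mean plus 3 SD of buffer wells, cut at about 28% in these data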;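 also: 0% = buffer control ratio and 100% = XE991 inhibitor control ratio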
CHO Tl flux: thallium flux effects in parental CHO cells, counter-screen for KCNQ1 inhibitor project, cell-based, Tl flux; shares compounds with KCNQ1 inh; parental CHO-K1, FluxOR thallium flux fluorescence ratio; stronger effect = lower value; zero means no signal rise above baseline; fluorescence ratio (Tl flux) at 10 µM; actives 21% (n = 1,600); AID 588366, 2011;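 active = mean of duplicate thallium-flux fluorescence ratios in parental host cells more than 5 SD below the buffer control mean, cut at about 0.38 in these data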;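 also: ratio is peak minus minimum fluorescence divided by baseline fluorescence; actives read low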
KCNQ1 APC inh: KCNQ1 channel inhibitors, confirmation, orthogonal assay, cell-based, automated electrophysiology. shares compounds with KCNQ1 inh. KCNQ1-CHO cells, automated patch clamp current. calls only at 10 µM. actives 20% (n = 490). AID 624120, 2012;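 active = KCNQ1 current drop exceeding 3 SD of negative control wells, seen in both duplicate runs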;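 also: steady state current during a 2 s step from -80 to +40 mV; negative values mean current inhibition and positive values mean potentiation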
KCNQ2 spec: KCNQ2 channel inhibition, selectivity assay for KCNQ1 inhibitor project, cell-based; shares compounds with KCNQ1 inh; actives 71% (n = 1,600); KCNQ2 cells, FluxOR thallium flux fluorescence; AID 651746, 2012; inhibition, % at 10 µM;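 active = mean percent inhibition of the KCNQ2 thallium signal more than 5 SD above the buffer-only control wells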;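 also: KCNQ2 expressed in CHO cells; 0% = buffer control wells and 100% = XE-991 inhibitor control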
KCNQ1 KCNE1 spec: KCNQ1/KCNE1 channel inhibition, selectivity assay for KCNQ1 inhibitor project, CHO-K1 cells, thallium flux, FluxOR | actives 77% (n = 1,600) | inhibition, % at 10 µM | AID 652147, 2013 | shares compounds with KCNQ1 inh | FluxOR thallium flux fluorescence;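 active = mean percent inhibition of duplicate wells above the buffer-only control mean plus 3 SD of those controls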;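 also: 0% = buffer only wells and 100% = XE-991 inhibitor control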
KCNK9 block conf: KCNK9 potassium channel inhibitors, confirmation, HEK293 cells, thallium flux, duplicate; inhibition, % at 10 µM; FluxOR thallium flux fluorescence; AID 492992, 2010; actives 43% (n = 4,900); shares compounds with KCNK9 inh;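 active = thallium signal inhibited by more than 5 SD of the compound-free buffer control wells, on both duplicate plates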;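 also: 0% = assay buffer control wells without compound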
Kir21 sel: mouse Kir2.1 channel inhibition, confirmation, selectivity assay for KCNK9 modulator project, cell-based, HEK293, thallium flux; shares compounds with KCNK9 inh; Kir2.1 cells, FluxOR thallium flux fluorescence; inhibition, % at 10 µM; actives 4% (n = 4,900); AID 492993, 2010;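 active = thallium signal drop more than 5 SD beyond the mean of the no-compound control wells, seen in both duplicate plates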;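 also: signal is fluorescence rise after thallium addition divided by baseline fluorescence; plate controls were assay buffer only for no effect and full block by chlorpromazine control for full effect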
Target sequence (P35561 whole entry, looked up): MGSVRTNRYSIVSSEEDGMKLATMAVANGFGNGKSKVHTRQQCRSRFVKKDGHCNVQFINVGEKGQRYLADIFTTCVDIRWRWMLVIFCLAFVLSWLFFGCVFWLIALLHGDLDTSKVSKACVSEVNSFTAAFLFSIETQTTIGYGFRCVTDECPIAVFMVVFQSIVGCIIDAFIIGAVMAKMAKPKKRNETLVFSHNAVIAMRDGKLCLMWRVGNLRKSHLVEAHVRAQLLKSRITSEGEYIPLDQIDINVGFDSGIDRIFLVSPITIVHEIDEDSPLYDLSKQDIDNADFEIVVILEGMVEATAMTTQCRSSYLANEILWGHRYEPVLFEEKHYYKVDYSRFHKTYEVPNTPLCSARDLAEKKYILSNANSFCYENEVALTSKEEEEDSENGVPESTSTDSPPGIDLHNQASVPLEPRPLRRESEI
KCNK9 uninduced: thallium flux in non-induced HEK293 cells, confirmation, counter-screen for KCNK9 inhibitor project, cell-based, second counter screen, non-induced KCNK9-HEK293; shares compounds with KCNK9 inh; actives 40% (n = 4,900); inhibition, % at 10 µM; FluxOR thallium flux;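 active = thallium signal drop beyond 5 SD of the untreated control mean, on both duplicate plates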;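 also: plate controls were buffer only IC0 wells for no effect and SID17386958 at its maximal inhibitory level for full effect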
KCNK3 inh conf: retest of human KCNK3 channel inhibitors, confirmation, CHO cells, FluxOR thallium flux, triplicate. shares compounds with KCNK3 block. FluxOR fluorescence; 0% buffer, 100% carvedilol maximal block. ratio percent of control, % at 10 µM. actives 99% (n = 2,400). AID 651638, 2012;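 active = ratio percent of control, averaged over triplicates, above buffer control mean plus 5 SD, cut at about 64% in these data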;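 also: ratio is the fluorescence rise from min to max over baseline after thallium stimulus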
KCNK3 noninduced: thallium flux inhibition in non-induced cells, primary screen, counter-screen for KCNK3 inhibitor project, cell-based, non-induced KCNK3 line, FluxOR thallium, triplicate. actives 40% (n = 2,400). shares compounds with KCNK3 block. thallium flux ratio (lower = more inhibition) at 10 µM. non-induced KCNK3 parental cells; stronger effect = lower value;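 active = thallium flux ratio, averaged over three wells, more than 5 SD below the buffer control mean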;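 also: host cells are CHO cells without KCNK3 induction; ratio is peak minus trough fluorescence over baseline then normalized to buffer controls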
Starred values were filed as active, the others as inactive; i = inactive; . = no result shown; + = active, no number.

SMILES	KCNQ1 inh	hERG rescue	KCNK3 block	KCNK9 inh	KCNQ1 act	KCNQ1 block val	CHO Tl flux	KCNQ1 APC inh	KCNQ2 spec	KCNQ1 KCNE1 spec	KCNK3 inh conf	KCNK3 noninduced	others
O=C(c1ccc(CSc2nc3ccncc3[nH]2)cc1)N1CCN(c2cccc(Cl)c2)CC1	13*	-19.7	-11*	i	i	134.5*	0.315*	.	111.0%*	193.0%*	134.0*	0.148*
Cc1ccc2c(c1)N(S(=O)(=O)c1cc(-c3onc(C)c3C)ccc1C)CCO2	7*	-9.9	-10.9*	-7.54*	i	77.0*	0.351*	.	106.3%*	93.0%*	106.3*	i
Cc1cccc(C)c1NC(=O)c1cccc2c1C(=O)N(C1CCCCC1)C2	6*	-19.6	-15.4*	-19.3*	i	74.5*	0.443	.	104.7%*	129.0%*	125.7*	0.154*	KCNK9 block conf=52.5%*;Kir21 sel=i;KCNK9 uninduced=36.0%*
Cc1cccc(OCC(=O)Nc2ccccc2N2CCCCC2)c1C	9*	-12.0	i	-8.36*	i	101.5*	0.439	i	88.3%*	149.5%*	110.0*	i	KCNK9 block conf=53.5%*;Kir21 sel=33.5%*;KCNK9 uninduced=42.0%*
Cc1ccc(C(=O)NCCc2cccc(Cl)c2)cc1[N+](=O)[O-]	i	-10.4	i	i	i	.	.	.	.	.	.	.	KCNK9 block conf=i;Kir21 sel=i;KCNK9 uninduced=i
CCCNC(=O)c1onc(CSc2ccc(Cl)cc2)c1C(=O)NCC1CC1	i	-10.2	i	i	i	.	.	.	.	.	.	.	KCNK9 block conf=i;Kir21 sel=i;KCNK9 uninduced=i
CCOc1ccc(OCC)c(NC(=O)Nc2ccc3c(c2)N(C)C(=O)CS3)c1	14*	-9.2	-16.2*	i	i	82.0*	0.468	.	90.3%*	152.5%*	119.3*	i
Cc1cccc(-n2nc(C(=O)Nc3ccccc3)n3c(=O)cc(-c4ccccc4)nc23)c1	i	-11.2	i	i	i	.	.	.	.	.	.	.	KCNK9 block conf=i;Kir21 sel=i;KCNK9 uninduced=i
Cn1ncc([N+](=O)[O-])c1C(=O)n1nnc2ccccc21	.	.	i	.	.	.	.	.	.	.	.	.
Cc1cc(NC(=O)c2cccc3c2C(=O)N(C2CCCCC2)C3)ccc1Br	i	-4.7	i	i	i	.	.	.	.	.	.	.
CN(C)S(=O)(=O)n1cc(/C=C(\NC(=O)c2ccccc2F)C(=O)N2CCCC2)c2ccccc21	i	-5.4	i	i	i	.	.	.	.	.	.	.
CC(C)c1ccc2c(c1)C1(NN=C(c3ccccc3)S1)C(=O)N2 (stereo not given)	18*	-22.3	-11.7*	i	i	68.0*	0.354*	.	78.3%*	42.5%*	137.7*	0.0953*
COc1ccc(CCNC(C(=O)Nc2cc(C)cc(C)c2)c2ccccc2)cc1 (stereo not given)	12*	-15.6	-14*	i	i	87.5*	0.369*	.	122.3%*	143.5%*	117.7*	0.139*
Cc1nc(C(C)NC(=O)c2cc(COc3ccc(C)c(C)c3)on2)c(C)s1 (stereo not given)	i	-8.5	i	i	i	.	.	.	.	.	.	.	KCNK9 block conf=i;Kir21 sel=i;KCNK9 uninduced=i
COc1ccc(Nc2nc(-c3cccc(OC)c3O)nc3ccccc23)cc1	7*	-4.2	-9.92*	i	i	167.5*	0.303*	.	116.0%*	+	133.0*	0.146*
N#CCc1ccc(Oc2ncc(C(F)(F)F)cc2Cl)cc1	i	-6.1	i	i	i	.	.	.	.	.	.	.
Cc1cc(NC(=O)Nc2cccc(Cl)c2)n(-c2ccccn2)n1	14*	-21.0	-11.3*	-12.7*	i	191.5*	0.393	i	125.0%*	+	126.3*	i	KCNK9 block conf=54.0%*;Kir21 sel=i;KCNK9 uninduced=31.5%*
CCOc1ccc(CCNC(=O)CSCc2ccc(C)cc2)cc1OCC	i	-4.5	i	i	i	.	.	.	.	.	.	.	KCNK9 block conf=i;Kir21 sel=i;KCNK9 uninduced=i
CCOc1ccc(C(=O)Nc2cccc(-c3nc4cccnc4o3)c2)cc1Cl	9*	-18.4	-10*	-16.4*	i	135.0*	0.472	i	110.3%*	189.5%*	125.3*	i	KCNK9 block conf=45.5%*;Kir21 sel=i;KCNK9 uninduced=i
CC(CCc1ccccc1)NC(=O)COC(=O)C1CCC(C(C)(C)C)CC1 (stereo not given)	i	-10.4	i	i	i	.	.	.	.	.	.	.	KCNK9 block conf=i;Kir21 sel=i;KCNK9 uninduced=i
N#CC1=C2SCN(c3ccccc3)CN2C(=O)CC1c1c(Cl)cccc1Cl (stereo not given)	i	-16.6	i	i	i	.	.	.	.	.	.	.	KCNK9 block conf=i;Kir21 sel=i;KCNK9 uninduced=i
CC(C)c1ccc(C2C(C#N)=C(N)N3C(=C2C#N)Sc2ccccc23)cc1 (stereo not given)	i	-6.3	.	i	i	.	.	.	.	.	.	.
